Reference: ChEMBL document CHEMBL1142645, “New variotin analogues from Aspergillus viridi-nutans” (2000)
Converted amounts (≈) assume the structure as drawn. The source made the active and inactive calls. The calls are words filed in the database; no cut-off is given here.

Key:
[1] = tested on: HeLa; experiment: Cytotoxicity against human HeLa S3 cells by Giemsa staining; format: functional
[2] = tested on: L1210; experiment: Cytotoxicity against mouse L1210 cells by Giemsa staining; format: functional
[3] = tested on: HL-60; experiment: Cytotoxicity against human HL60 cells by Giemsa staining; format: functional
[4] = tested on: Nadsonia fulvescens; experiment: Antifungal activity against Nadsonia fulvescens ATCC 24236 upto 100 ug/mL after 24 hrs by microtiter plate assay; format: functional, organism-based
In short: (§1)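 Broth microdilution in microtiter plates, following an earlier published method. Each test fungus was inoculated at 1×10^5 spores/mL. Plates were incubated for 24 h at 27 °C, and antifungal activity was then scored.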

[5] = tested on: Eremothecium coryli; experiment: Antifungal activity against Nematospora coryli ATCC 10647 upto 100 ug/mL after 24 hrs by microtiter plate assay; format: functional, organism-based; in short: as §1
[6] = tested on: Fusarium oxysporum; experiment: Antifungal activity against Fusarium oxysporum CBS 149.25 upto 100 ug/mL after 24 hrs by microtiter plate assay; format: functional, organism-based; in short: as §1
[7] = tested on: Paecilomyces variotii; experiment: Antifungal activity against Paecilomyces variotii ETH 114646 upto 100 ug/mL after 24 hrs by microtiter plate assay; format: functional, organism-based; in short: as §1
[8] = tested on: Rhodotorula glutinis; experiment: Antifungal activity against Rhodotorula glutinis ATCC 26085 upto 100 ug/mL after 24 hrs by microtiter plate assay; format: functional, organism-based; in short: as §1
[9] = tested on: Nadsonia fulvescens; experiment: Antifungal activity against Nadsonia fulvescens ATCC 24236 after 24 hrs by microtiter plate assay; format: functional; conditions: ATCC 24236, 24 h; in short: as §1
[10] = tested on: Eremothecium coryli; experiment: Antifungal activity against Nematospora coryli ATCC 10647 after 24 hrs by microtiter plate assay; format: functional; conditions: ATCC 10647, 24 h; in short: as §1
[11] = tested on: Paecilomyces variotii; experiment: Antifungal activity against Paecilomyces variotii ETH 114646 after 24 hrs by microtiter plate assay; format: functional; in short: as §1
[12] = tested on: Rhodotorula glutinis; experiment: Antifungal activity against Rhodotorula glutinis ATCC 26085 after 24 hrs by microtiter plate assay; format: functional; conditions: ATCC 26085, 24 h; in short: as §1

SMILES	IC90 [1]	IC90 [2]	IC90 [3]	Activity [4]	Activity [5]	Activity [6]	Activity [7]	Activity [8]	MIC [9]	MIC [10]	MIC [11]	MIC [12]
CCCCC(O)/C=C(C)/C=C/C=C/C(=O)N1CCCC1CO (configuration not stated) [VIRIDITIN]	25 µg/mL (≈ 81.3 µM)	25 µg/mL (≈ 81.3 µM)	25 µg/mL (≈ 81.3 µM)	inactive	inactive	inactive	inactive	inactive	–	–	–	–
CCCCC(/C=C(C)/C=C/C=C/C(=O)N1CCCC1CO)OC (configuration not stated)	–	–	–	inactive	inactive	inactive	inactive	inactive	–	–	–	–
CCCC[C@@H](O)/C=C(C)/C=C/C=C/C(=O)N1CCCC1=O [PECILOCIN]	–	–	–	–	–	–	–	–	1 µg/mL (≈ 3.43 µM)	1 µg/mL (≈ 3.43 µM)	1 µg/mL (≈ 3.43 µM)	1 µg/mL (≈ 3.43 µM)
